In ChEMBL document CHEMBL1145193, “Identification of substituted 6-amino-4-phenyltetrahydroquinoline derivatives: potent antagonists for the follicle-stimulating hormone receptor” (J Med Chem, 2005):

target: T1, Follicle-stimulating hormone receptor (Homo sapiens, UniProt P23945); experiment: In vitro inhibition of maximum response on CHO-K1 cells expressing human Follicle stimulating hormone receptor; Not active; format: functional, cell-based
T1 sequence (P23945 whole entry): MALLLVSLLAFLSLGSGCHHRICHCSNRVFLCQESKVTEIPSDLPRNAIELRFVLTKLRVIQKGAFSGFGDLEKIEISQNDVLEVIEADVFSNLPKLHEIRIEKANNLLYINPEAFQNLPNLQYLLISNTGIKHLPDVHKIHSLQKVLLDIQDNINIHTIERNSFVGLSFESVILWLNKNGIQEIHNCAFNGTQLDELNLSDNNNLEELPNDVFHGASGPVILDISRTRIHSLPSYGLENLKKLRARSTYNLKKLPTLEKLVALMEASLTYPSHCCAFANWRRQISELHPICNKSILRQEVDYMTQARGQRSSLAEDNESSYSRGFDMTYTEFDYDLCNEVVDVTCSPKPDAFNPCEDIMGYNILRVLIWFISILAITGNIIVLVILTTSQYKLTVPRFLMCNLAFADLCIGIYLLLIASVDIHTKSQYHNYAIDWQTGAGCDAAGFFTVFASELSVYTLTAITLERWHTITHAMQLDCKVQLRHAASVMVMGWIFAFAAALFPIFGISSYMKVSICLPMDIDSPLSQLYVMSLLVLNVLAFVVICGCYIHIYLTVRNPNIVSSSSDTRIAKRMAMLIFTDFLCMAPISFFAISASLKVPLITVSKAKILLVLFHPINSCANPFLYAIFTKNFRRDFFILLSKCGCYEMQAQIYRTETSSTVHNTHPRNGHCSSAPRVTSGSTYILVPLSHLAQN
Outline: (§1)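 Antagonist-mode assay in CHO cells expressing human FSH receptor with a luciferase reporter: cells are stimulated with FSH and test compound is added. IC50 values come from duplicate measurements and represent at least two independent experiments; the SD of pIC50 is typically below 0.2. Compounds are scored "n.a." (not active) where no antagonism is seen.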

IC50	Compound
Not Active	CC(=O)N1c2ccc(CNc3ccc(-c4ccccc4)cc3)cc2C(C)(c2ccccc2)CC1(C)C (stereo not given)
Not Active	CC(=O)N1c2ccc(NC(=O)c3ccc(-c4ccccc4)cc3)cc2C(C)(c2ccccc2)CC1(C)C (single isomer, unassigned; isomer I)

target: T1, Follicle-stimulating hormone receptor; experiment: In vitro inhibition of maximum response on CHO-K1 cells expressing human Follicle stimulating hormone receptor; format: functional, cell-based; outline: as §1

IC50 [nM]	Compound
5	CC(=O)N1c2cc(C)c(NC(=O)c3ccc(-c4ccccc4)cc3)cc2C(C)(c2ccccc2)CC1(C)C (stereo not given)
930	CC(=O)N1c2ccc(NCc3ccc(C(C)(C)C)cc3)cc2C(C)(c2ccccc2)CC1(C)C (stereo not given)
7	CC(=O)N1c2ccc(NC(=O)c3ccc(C(F)(F)F)cc3)cc2C(C)(c2ccccc2)CC1(C)C (stereo not given)
27	CC(=O)N1c2ccc(NC(=O)c3ccco3)cc2C(C)(c2ccccc2)CC1(C)C (stereo not given)
2800	CC(=O)N1c2ccc(NS(=O)(=O)Cc3ccccc3)cc2C(C)(c2ccccc2)CC1(C)C (stereo not given)
170	COc1ccccc1C1(C)CC(C)(C)N(C(C)=O)c2ccc(NC(=O)c3ccc(-c4ccccc4)cc3)cc21 (stereo not given)
31	CC(=O)N1c2ccc(NC(=O)c3ccc(Cl)cc3)cc2C(C)(c2ccccc2)CC1(C)C (stereo not given)
166	CC(=O)N1c2ccc(OCc3ccc(-c4ccccc4)cc3)cc2C(C)(c2ccccc2)CC1(C)C (stereo not given)
240	CC(=O)N1c2ccc(NC(=O)c3ccc(-c4ccccc4)cc3)cc2C(C)(c2ccc(O)cc2)CC1(C)C (stereo not given)
30	COc1cc(NC(=O)c2ccc(-c3ccccc3)cc2)cc2c1N(C(C)=O)C(C)(C)CC2(C)c1ccccc1 (stereo not given)
1880	COc1ccc(CCNC(=O)c2ccc3c(c2)C(C)(c2ccccc2)CC(C)(C)N3C(C)=O)cc1 (stereo not given)
25	CC(=O)N1c2ccc(NC(=O)c3ccccc3-c3ccccc3)cc2C(C)(c2ccccc2)CC1(C)C (stereo not given)
5	CCCc1ccc(C(=O)Nc2ccc3c(c2)C(C)(c2ccccc2)CC(C)(C)N3C(C)=O)cc1 (stereo not given)
76	CC(=O)N1c2ccc(NC(=O)COC(C)(C)C)cc2C(C)(c2ccccc2)CC1(C)C (stereo not given)
9	CC(=O)N1c2ccc(NC(=O)c3cccc(-c4ccccc4)c3)cc2C(C)(c2ccccc2)CC1(C)C (stereo not given)
28	CC(=O)N1c2ccc(NC(=O)c3ccc(-c4ccccc4)cc3)cc2C(C)(c2ccccc2)CC1(C)C (stereo in doubt; 10)
50	CC(=O)N1c2ccc(NC(=O)c3ccc(-c4ccccc4)cc3)cc2C(C)(c2ccc(C)cc2)CC1(C)C (stereo not given)
4	CC(=O)N1c2ccc(NC(=O)c3ccc(-c4ccccc4)cc3)cc2C(C)(c2ccccc2)CC1(C)C (single isomer, unassigned; isomer II)
54	CC(=O)N1c2ccc(OC(=O)c3ccc(-c4ccccc4)cc3)cc2C(C)(c2ccccc2)CC1(C)C (stereo not given)
580	CC(=O)N1c2ccc(NC(=O)Nc3ccccc3)cc2C(C)(c2ccccc2)CC1(C)C (stereo not given)

target: T1, Follicle-stimulating hormone receptor; experiment: Effective concentration for maximum response on CHO-K1 cells expressing human Follicle stimulating hormone receptor; format: functional, cell-based

EC50 [nM]	Compound
4400	CC(=O)N1c2ccc(N)cc2C(C)(c2ccccc2)CC1(C)C (stereo not given)

target: T1, Follicle-stimulating hormone receptor; experiment: In vitro inhibition of maximum response evoked by cAMP on CHO-K1 cells expressing human Follicle stimulating hormone receptor; format: functional, cell-based
Outline: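 CHO cells stably expressing human FSH receptor, run in antagonist mode. The natural ligand FSH stimulates the receptor and the test compound is added. FSH-induced cAMP production is measured as the functional read-out in place of luciferase, and an IC50 is derived.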

IC50 [nM]	Compound
10	CC(=O)N1c2ccc(NC(=O)c3ccc(-c4ccccc4)cc3)cc2C(C)(c2ccccc2)CC1(C)C (stereo in doubt; 10)

target: T2, Follicle-stimulating hormone receptor (Rattus norvegicus, UniProt P20395); experiment: In vitro inhibition against maximum response evoked by cAMP in rat GFSHR-17 granulosa cell line; format: functional
T2 sequence (P20395 whole entry): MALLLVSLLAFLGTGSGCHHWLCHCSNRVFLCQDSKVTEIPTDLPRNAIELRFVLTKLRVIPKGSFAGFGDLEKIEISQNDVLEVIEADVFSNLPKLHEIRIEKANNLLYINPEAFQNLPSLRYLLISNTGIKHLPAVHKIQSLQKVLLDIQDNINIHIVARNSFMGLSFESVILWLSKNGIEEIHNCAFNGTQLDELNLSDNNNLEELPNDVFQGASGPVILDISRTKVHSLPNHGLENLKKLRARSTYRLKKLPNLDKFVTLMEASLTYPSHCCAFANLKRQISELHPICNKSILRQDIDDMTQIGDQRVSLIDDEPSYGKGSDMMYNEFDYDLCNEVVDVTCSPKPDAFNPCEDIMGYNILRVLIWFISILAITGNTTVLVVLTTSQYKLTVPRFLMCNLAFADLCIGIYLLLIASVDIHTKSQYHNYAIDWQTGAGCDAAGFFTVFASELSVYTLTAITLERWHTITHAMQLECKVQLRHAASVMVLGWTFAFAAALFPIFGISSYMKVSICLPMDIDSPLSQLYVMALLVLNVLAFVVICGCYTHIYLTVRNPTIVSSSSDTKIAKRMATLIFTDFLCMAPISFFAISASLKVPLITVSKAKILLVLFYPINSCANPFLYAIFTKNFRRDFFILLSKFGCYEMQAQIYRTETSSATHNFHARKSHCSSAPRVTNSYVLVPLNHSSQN
Outline: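 Granulosa cell line GFSHR-17, stably expressing rat FSH receptor, incubated with FSH plus test compound; read-out is inhibition of FSH-induced cAMP production, reported as IC50.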

IC50 [nM]	Compound
540	CC(=O)N1c2ccc(NC(=O)c3ccc(-c4ccccc4)cc3)cc2C(C)(c2ccccc2)CC1(C)C (stereo in doubt; 10)

target: T3, Follicle-stimulating hormone receptor (Homo sapiens) (UniProt P23945); experiment: In vitro inhibition of maximum response on CHO-K1 cells expressing human Follicle stimulating hormone receptor at 1E-5M; format: functional, cell-based
T3 sequence (whole entry): T1 sequence (P23945 whole entry)

inhibition [%]	Compound
74	CC(=O)N1c2ccc(NC(=O)c3ccc(-c4ccc(C(C)(C)C)cc4)cc3)cc2C(C)(c2ccccc2)CC1(C)C (stereo not given)
25	CC(=O)N1c2ccc(C(=O)NCc3cccs3)cc2C(C)(c2ccccc2)CC1(C)C (stereo not given)
80	CC(=O)N1c2ccc(OCCc3ccccc3)cc2C(C)(c2ccccc2)CC1(C)C (stereo not given)
44	CC(=O)N1c2ccc(C(=O)Nc3ccc(-c4ccccc4)cc3)cc2C(C)(c2ccccc2)CC1(C)C (stereo not given)

species: Mus musculus; experiment: Inhibition of follicle growth (ovulation) in mouse at 10 uM concentration; format: functional
Outline: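 Ex vivo culture of immature mouse follicles in the presence of FSH, with or without test compound at 10 µM. Follicle growth is compared with FSH-only follicles, and ovulation is scored as % ovulated follicles.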

Compound	Inhibition [%]
CC(=O)N1c2ccc(NC(=O)c3ccc(-c4ccccc4)cc3)cc2C(C)(c2ccccc2)CC1(C)C (stereo in doubt; 10)	78
